Type in all cases: functional, cell-based
For one assay, the system named is HL-60. The assay can be described thus: Cytotoxicity against human HL60 cells after 72 hrs by MTT assay. The note with it: HL-60, 72 h. The method, boiled down: (§1)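 Cells grown in Eagle's MEM with 10% fetal calf serum at 37 °C, 5% CO2. Test material dissolved in DMSO (10 mM stock), diluted in medium to 200, 20 and 2 µM working solutions, combined with cell suspension (1 × 10^5 cells/ml). Incubated 72 h at 37 °C, MTT labeling, formazan dissolved in 20% SDS/0.1 N HCl, absorbance 540 nm. Growth as % of untreated control; triplicate assays; IC50 from semilog plots of averaged data.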

The test system of a further assay is KB. In words: Cytotoxicity against human KB cells after 72 hrs by MTT assay. The method, boiled down:
as §1
(In general: Tetrazolium dyes change colour on reduction, which living cells bring about.)

Another assay deals with L1210. In words: Cytotoxicity against mouse L1210 cells after 72 hrs by MTT assay. The note with it: L1210, 72 h. Summed up: as §1
The next assay relates to P388. In words: Cytotoxicity against mouse P388 cells after 72 hrs by MTT assay. To be noted: P388, 72 h. The method, boiled down:
as §1

One may read the IC50 as the concentration at which inhibition is half-maximal. `C/C=C(\C)C(=O)C[C@H]1C2=COC(/C=C/[C@H](C)[C@@H](C)O)=CC2=C(Cl)C(=O)[C@@]1(C)O`: the half-maximal inhibitory concentration (IC50) in the assay on HL-60 came out at 1 µM; with KB it was 1.2 µM; in the assay with L1210, 1.6 µM.

As for `C/C=C(\C)C(=O)C[C@H]1C2=COC(/C=C/[C@@H](C)[C@@H](C)O)=CC2=C(Cl)C(=O)[C@@]1(C)O` [CHAETOMUGILIN I], the IC50 in the assay with HL-60 is 1.1 µM; in the assay with KB, 2.3 µM; with P388, 1.1 µM; in the assay on L1210, 1.9 µM.

As for `C/C=C(\Cl)C(=O)[C@@](C)(O)[C@H]1CC(=O)C(C)=C2C=C(/C=C/[C@@H](C)[C@@H](C)O)OC=C21` [CHAETOMUGILIN P], the IC50 turned out to be 1.2 µM in the assay with HL-60, 1.8 µM with KB, 0.7 µM in the assay on P388 and 1.5 µM in the assay with L1210.

With `C[C@H](O)[C@@H](C)/C=C/C1=CC2=C(Cl)C(=O)[C@](C)(O)[C@@H](O)[C@@H]2CO1` [CHAETOMUGILIN R], the concentration for half-maximal inhibition (IC50) in the assay with HL-60 amounted to 51.8 µM; in the assay with KB it was 67.1 µM; with P388 it was 32 µM; in the assay on L1210, 67.1 µM.

Take `O=c1[nH]cc(F)c(=O)[nH]1` [FLUOROURACIL]: the IC50 in the assay on HL-60 was determined as 2.7 µM; in the assay with KB, 7.7 µM; with P388, 1.7 µM; in the assay on L1210, 1.1 µM.

For the origin of these results see ChEMBL document CHEMBL1795252, “New class azaphilone produced by a marine fish-derived Chaetomium globosum. The stereochemistry and biological activities” (Bioorg Med Chem, 2011).
